Published values of several laboratories.
Each line is one published result; the experiments were not run side by side.
EGFR: Epidermal growth factor receptor (EGFR, Homo sapiens, UniProt P00533)
EGFR L858R/T790M: Epidermal growth factor receptor (EGFR, Homo sapiens, UniProt P00533, L858R/T790M)

C[C@H](C(=O)N[C@H]1COc2ccccc2[C@@H]1S(C)(=O)=O)c1ccc(F)cc1  inhibition (EGFR; enzyme activity; inhibitor; 10 µM): 1%
Nc1ncc(-c2nc(N3CCOCC3)nc(N3CCOCC3)n2)c(C(F)F)n1  remaining binding (Epidermal growth factor receptor (EGFR, Homo sapiens, UniProt P00533, L861Q); cell-free assay; competition with immobilised ligand; 10 µM): 77%
N#CC1(c2ccccn2)CCN(Cc2cc(C(=O)O)c(=O)n3ccccc23)CC1  remaining binding (EGFR L858R/T790M; cell-free assay; competition with immobilised ligand; 1 µM): 71%
O=c1[nH]c2ccccc2n1C1CCN(Cc2ccc(-c3[nH]c4cc5ncnc5cc4nc3-c3ccccc3)cc2)CC1  remaining signal (EGFR; cell-free assay; 0.5 µM): 99.8%
C#Cc1n[nH]c2c(-c3cn([C@@H](C)c4ccccc4)c(=O)[nH]c3=O)cc(F)cc12  inhibition (EGFR L858R/T790M; enzyme activity; inhibitor; 0.1 µM): -4.9%
Cc1nn(C)cc1-c1nc2c(N3CCN(Cc4ccc(Cl)cc4)CC3)c(Cl)cnc2[nH]1  remaining binding (Epidermal growth factor receptor (EGFR, Homo sapiens, UniProt P00533, T790M); binding; competition with immobilised ligand; 1 µM): 82%
COc1ncccc1-c1cnn2ccc(N3CCN(C(=O)OC(C)C)CC3)nc12  remaining binding (EGFR; binding; competition with immobilised ligand; 1 µM): 89%
COc1ccc2c(c1)/C(=C/c1cnc[nH]1)C(=O)N2  remaining signal (EGFR; cell-free assay; 0.5 µM): 99.4%
C#Cc1n[nH]c2c(-c3cn(C(C)c4ccccn4)c(=O)[nH]c3=O)cc(F)cc12 (centres unmarked)  inhibition (EGFR; enzyme activity; inhibitor; 1 µM): -3.8%
CC(C)[C@@H]1NC(=O)[C@H](C)NC(=O)[C@H](C)NC(=O)[C@H](Cc2ccc(O)cc2)NC(=O)[C@H](Cc2ccc(O)cc2)NC(=O)[C@H](Cc2ccccc2)NC(=O)[C@@H](Cc2ccc(O)cc2)NC(=O)CSC[C@@H](C(=O)NCC(N)=O)NC(=O)[C@H](C)NC(=O)[C@H](CCCNC(=N)N)NC(=O)[C@H](CCCNC(=N)N)NC(=O)[C@H](Cc2ccc(O)cc2)NC(=O)[C@H](C(C)C)NC(=O)[C@H](C(C)C)NC(=O)[C@H](CC(N)=O)NC1=O  kon (EGFR; binding; SPR): 38800 M⁻¹ s⁻¹
Cn1cncc1[C@@](O)(COc1ccc(C#N)cc1-c1ccc(OC(F)(F)F)cc1)c1ccc(C#N)cc1  remaining binding (Epidermal growth factor receptor (EGFR, Homo sapiens, UniProt P00533, del746-750); cell-free assay; competition with immobilised ligand; 1 µM): 100%
